Rows were chosen to be rich in hits. Some 2.9% of all compounds tested hit in one or more screens of this group.
HSP90 inh – HSP90 inhibitors, primary screen, cell lysate, luminescence. Heat shock protein HSP 90 (rabbit reticulocyte lysate; luciferase refolding). Rabbit reticulocyte lysate, luciferase refolding luminescence, 3 h. AID 1789, 2009. 290,000 tested, 0.91% active. inhibition, % at 5.6 µM;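 active = inhibition above the screen-wide mean plus 3 SD, computed separately per campaign, cut at about 16% in these data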;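 also: inhibitors lower the luminescence because luciferase stays unfolded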
SENP8 block-1 – human SENP8 protease inhibitors, primary screen, biochemical, fluorescence, Nedd8 protein substrate, uHTS; AID 602440, 2012; 360,000 tested, 0.64% active; Sentrin-specific protease 8 (Homo sapiens), Q96LD8; inhibition, % at 20 µM; recombinant SENP8; in the data active = inhibition mostly above about 40%, no sharp cut-off; inactive = mostly below about 27%
SENP8 block-2 – SENP8 protease inhibitors, primary screen, biochemical, luminescence; Sentrin-specific protease 8 (Homo sapiens), Q96LD8; purified SENP8, Z-RLRGG-aminoluciferin cleavage; inhibition, % at 10 µM; 330,000 tested, 1.2% active; in the data active = inhibition above about 50%
SENP7 inh – SENP7 protease inhibitors, primary screen, biochemical, luminescence, uHTS. inhibition, % at 5 µM. AID 434973, 2010. 330,000 tested, 1.5% active. recombinant SENP7, Z-RLRGG-aminoluciferin luminescence, 40 min;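 active = inhibition above about 50% at the single test dose, limit read from the data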
SENP6 inh – SENP6 protease inhibitors, primary screen, biochemical, luminescence, uHTS; AID 2599, 2010; inhibition, % at 10 µM; 330,000 tested, 1.8% active; Recombinant SENP6 catalytic domain, aminoluciferin luminescence;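 active = inhibition above about 50% at the single tested dose, limit read from the data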
SENP1 FRET inh – human SENP1 catalytic domain inhibitors, primary screen, biochemical, FRET, uHTS. recombinant SENP1 catalytic domain, CyPet-SUMO1-YPet FRET cleavage. inhibition, % at 10 µM. 360,000 tested, 0.21% active. AID 624204, 2012;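 active = inhibition at least 30% at 10 µM, raw YFP signal under a set limit, fluorescence ratio 0.5 to 1.5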
Target sequence (Q9P0U3 419-644 limits assumed): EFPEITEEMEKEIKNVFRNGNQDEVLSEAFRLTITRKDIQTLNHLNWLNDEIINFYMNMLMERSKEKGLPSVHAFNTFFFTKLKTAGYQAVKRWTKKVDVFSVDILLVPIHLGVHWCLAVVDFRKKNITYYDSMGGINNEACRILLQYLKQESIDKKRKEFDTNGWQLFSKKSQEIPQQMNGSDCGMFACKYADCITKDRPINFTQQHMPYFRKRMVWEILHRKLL
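Assay system – human recombinant His6-tagged SENP1 catalytic domain enzyme · Input – SENP1 enzyme, 20 pM final · Buffer or medium – Tris pH 8 buffer plus EDTA, NaCl, BME, BSA, NP40, catalase · Schedule – 50 min reaction at room temperature · Technique – FRET read of cyan and yellow fluorescence · Control set – no-enzyme wells low, DMSO-plus-enzyme wells high control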
SENP8 confirm – SENP8 protease inhibitors, retest, confirmation, biochemical, luminescence, single concentration; shares compounds with SENP7 inh; Recombinant SENP8, Z-RLRGG-aminoluciferin luminescence, 60 min; inhibition, % at 12.5 µM; 6,200 tested, 40% active;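 active = mean inhibition across replicates above about 50%, limit read from the data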
SENP6 conf – SENP6 protease inhibitors, confirmation, biochemical, luminescence, single concentration; 6,200 tested, 58% active; inhibition, % at 12.5 µM; AID 488915, 2010; recombinant SENP6, Z-RLRGG-aminoluciferin luminescence; shares compounds with SENP7 inh
SENP7 confirm – SENP7 protease inhibitors, retest, confirmation, biochemical, luminescence, single concentration | shares compounds with SENP7 inh | recombinant SENP7, Z-RLRGG-aminoluciferin luminescence, 40 min | inhibition, % at 12.5 µM | 6,200 tested, 69% active
Casp3 SENP sel – caspase-3 protease inhibitors, confirmation, selectivity assay for SENP inhibitor project, biochemical, single concentration; purified caspase-3, Z-DEVD-aminoluciferin luminescence, 60 min; 6,200 tested, 60% active; shares compounds with SENP7 inh; AID 488918, 2010; inhibition, % at 12.5 µM;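 active = mean inhibition above about 50%, limit read from the data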
Target sequence (P42574 28-227 limits assumed): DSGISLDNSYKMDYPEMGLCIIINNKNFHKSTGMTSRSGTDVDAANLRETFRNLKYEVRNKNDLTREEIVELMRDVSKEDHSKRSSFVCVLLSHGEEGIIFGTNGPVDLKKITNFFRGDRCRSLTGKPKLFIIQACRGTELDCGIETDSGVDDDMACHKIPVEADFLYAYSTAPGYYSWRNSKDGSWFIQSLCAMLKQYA
Luc interf – interferes with luciferase luminescence in SENP counter-screen | shares compounds with SENP7 inh | Pre-incubated SENP8/Z-RLRGG-aminoluciferin, luciferase luminescence interference | inhibition, % at 12.5 µM | 6,200 tested, 39% active | AID 488919;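 active = mean inhibition above about 50% when retested at one dose, limit read from the data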
Each line names hits and unclear results; the compound was inactive in the other large screens (follow-up assays come after a bar, where shown).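 The calls were made as follows, unless noted: active = mean inhibition above about 50% in the one-dose retest (limit read from the data); inactive = the rest.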

S=C1CC2CCCC(C2)N1 (stereo not drawn)	none (no result: HSP90 inh, SENP8 block-2, SENP7 inh, SENP6 inh)
COc1ccc(C(CC(=O)c2ccc(O)cc2)S(=O)(=O)c2ccc(C)cc2)cc1 (stereo not drawn)	SENP7 inh 55 | SENP8 confirm 52 | SENP6 conf inactive | SENP7 confirm 69 | Casp3 SENP sel inactive | Luc interf 58
O=c1ccnc(S/C=C/c2ccccc2)[nH]1	SENP8 block-2 71.3, SENP6 inh 82.6 | SENP8 confirm 78.1 | SENP6 conf 73.4 | SENP7 confirm 88.8 | Casp3 SENP sel 87.1 | Luc interf 75.6
CSc1ccc(/C=C/C(=O)OCC(=O)c2ccc[nH]2)cc1	none (no result: HSP90 inh)
Cn1cccc1/C=C1/SC(=S)N(CC(=O)O)C1=O	none
O=C(COc1ccc(Cc2ccccc2)cc1)c1ccc(F)cc1	SENP7 inh 52, SENP6 inh 60 | SENP8 confirm inactive | SENP6 conf inactive | SENP7 confirm 51 | Casp3 SENP sel inactive | Luc interf inactive
COc1nccnc1NS(=O)(=O)c1ccc(N=Cc2c(C)[nH]n(-c3ccc(Cl)cc3)c2=O)cc1	none (no result: SENP8 block-1, SENP1 FRET inh)
COc1ccc(NC(=O)CSc2ncccn2)cc1S(=O)(=O)N1CCCCC1	none (no result: HSP90 inh)
COc1ccc(NCc2nc3ccccc3n2C)cc1	SENP6 inh 68 | SENP8 confirm 65 | SENP6 conf 64 | SENP7 confirm 85 | Casp3 SENP sel 87 | Luc interf 70
NC1=C(Br)C(=O)c2ccccc2C1=O	SENP8 block-1 104, SENP8 block-2 54, SENP6 inh 76 | SENP8 confirm inactive | SENP6 conf 63 | SENP7 confirm inactive | Casp3 SENP sel 78 | Luc interf inactive
Cc1c(NC(=O)[C@@H](NC(=O)c2ccc(Cl)c([N+](=O)[O-])c2)C(C)C)c(=O)n(-c2ccccc2)n1C	none (no result: HSP90 inh)
O=C(NC(=S)Nc1nc2ccc(F)cc2s1)c1ccco1	SENP7 inh 62, SENP6 inh 69 | SENP8 confirm inactive | SENP6 conf inactive | SENP7 confirm inactive | Casp3 SENP sel inactive | Luc interf inactive
CCc1nccn1CCC(=O)NC1CCCc2c1cnn2-c1ccc(F)cc1F (stereo not drawn)	none
COc1ccc(/C=C/C(=O)Nc2cccnc2Cl)cc1	SENP8 block-2 89, SENP7 inh 92, SENP6 inh 89 | SENP8 confirm inactive | SENP6 conf 92 | SENP7 confirm 101 | Casp3 SENP sel 95 | Luc interf 62
O=C(Nc1ccccc1F)c1c[nH]c(=O)[nH]c1=O	SENP6 inh 51 | SENP8 confirm inactive | SENP6 conf inactive | SENP7 confirm 70 | Casp3 SENP sel 76 | Luc interf inactive
CCOC(=O)c1ccc(NC(=S)Nc2ccccc2)cc1	none
C[C@H](CO)N1C[C@H](C)[C@@H](CN(C)S(=O)(=O)c2cn(C)cn2)Oc2c(NS(=O)(=O)c3cn(C)cn3)cccc2C1=O	none (no result: HSP90 inh)
O=C(Nc1ccc(-c2nc3cc(Cl)ccc3o2)cc1)C1CCCO1 (stereo not drawn)	SENP7 inh 70 | SENP8 confirm inactive | SENP6 conf inactive | SENP7 confirm inactive | Casp3 SENP sel inactive | Luc interf inactive

Screening results deposited in PubChem by several laboratories.
